Results as given in ChEMBL document CHEMBL1921724, “In search of a cytostatic agent derived from the alkaloid lycorine: synthesis and growth inhibitory properties of lycorine derivatives” (Bioorg Med Chem, 2011).

Assays:
[1] = Growth inhibition of pro-apoptotic stimuli-sensitive human Hs683 cells after 72 hrs by MTT assay; assay type: functional; conditions: Hs 683, 72 h
Method in brief: (§1)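 Cells seeded at 10,000 to 40,000 cells/mL depending on cell type and allowed to attach for 24 h. They were then cultured 72 h with or without compound (untreated control). Living cells were measured by MTT reduction to formazan, read at 570 nm against a 630 nm reference. GI50 was derived from the growth levels.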

[2] = system: MCF7; assay: Growth inhibition of human MCF7 cells after 72 hrs by MTT assay; assay type: functional; conditions: MCF7, 72 h
[3] = system: B16-F10; assay: Growth inhibition of pro-apoptotic stimuli-sensitive mouse B16F10 cells after 72 hrs by MTT assay; assay type: functional; conditions: B16-F10, 72 h; method in brief: as §1
[4] = Growth inhibition of pro-apoptotic stimuli-resistant human U373 cells after 72 hrs by MTT assay; assay type: functional, U-373MG ATCC; conditions: U373 MG; method in brief: as §1
[5] = system: T98G; assay: Growth inhibition of pro-apoptotic stimuli-resistant human T98G cells after 72 hrs by MTT assay; assay type: functional; method in brief: as §1
[6] = system: A549; assay: Growth inhibition of pro-apoptotic stimuli-resistant human A549 cells after 72 hrs by MTT assay; assay type: functional; conditions: A549, 72 h; method in brief: as §1
[7] = system: SK-MEL-28; assay: Growth inhibition of pro-apoptotic stimuli-resistant human SK-MEL-28 cells after 72 hrs by MTT assay; assay type: functional; conditions: SK-MEL-28, 72 h; method in brief: as §1
[8] = system: PC-3; assay: Growth inhibition of human PC3 cells after 72 hrs by MTT assay; assay type: functional; conditions: PC-3, 72 h

| Structure (SMILES) | GI50 [1] [µM] | GI50 [2] [µM] | GI50 [3] [µM] | GI50 [4] [µM] | GI50 [5] [µM] | GI50 [6] [µM] | GI50 [7] [µM] | GI50 [8] [µM] |
| --- | --- | --- | --- | --- | --- | --- | --- | --- |
| CC(=O)O[C@H]1[C@H]2c3cc4c(cc3C(=O)N3CCC(=C[C@@H]1OC(C)=O)[C@H]23)OCO4 | 49 | > 100 | 75 | 39 | 32 | 36 | 99 | > 100 |
| CC(=O)Oc1cc2c3c(c1)c1cc4c(cc1c(=O)n3CC2)OCO4 | 20 | 50 | 20 | 21 | 29 | 23 | > 100 | 33 |
| CC(=O)O[C@@H]1[C@@H](OC(C)=O)[C@H](O)[C@@]2(O)CCN3C(=O)c4cc5c(cc4[C@H]1[C@H]32)OCO5 | > 100 | > 100 | 86 | > 100 | > 100 | > 100 | > 100 | > 100 |
| O=C1c2cc3c(cc2[C@@H]2[C@H](O)[C@@H](O)C=C4CCN1[C@H]42)OCO3 | > 100 | > 100 | > 100 | > 100 | > 100 | > 100 | > 100 | > 100 |
| O=C(O[C@H]1[C@H]2c3cc4c(cc3CN3CCC(=C[C@@H]1O)[C@H]23)OCO4)c1ccccc1 | 4 | 5 | 8 | 0.6 | 32 | 32 | 4 | 5 |
| O=c1c2cc3c(cc2c2cc(O)cc4c2n1CC4)OCO3 | 40 | 9 | 38 | 49 | 41 | 44 | > 100 | 48 |
| CC(=O)O[C@H]1[C@H]2c3cc4c(cc3C(=S)N3CCC(=C[C@@H]1OC(C)=O)[C@H]23)OCO4 | 52 | 35 | 30 | 46 | 57 | 57 | 47 | > 100 |
| O=C1c2cc3c(cc2[C@@H]2[C@H](O)[C@@H](O)[C@H](O)[C@@]4(O)CCN1[C@@H]24)OCO3 | > 100 | 96 | > 100 | > 100 | > 100 | > 100 | > 100 | > 100 |
| O[C@@H]1[C@@H](O)[C@H](O)[C@@]2(O)CCN3Cc4cc5c(cc4[C@H]1[C@H]32)OCO5 | > 100 | > 100 | 83 | > 100 | > 100 | > 100 | > 100 | > 100 |
| CC(=O)O[C@@H]1[C@@H](OC(C)=O)[C@H](OC(C)=O)[C@@]2(O)CCN3C(=O)c4cc5c(cc4[C@H]1[C@H]32)OCO5 | > 100 | > 100 | > 100 | > 100 | > 100 | > 100 | > 100 | > 100 |
| CC(=O)O[C@@H]1[C@@H](OC(C)=O)[C@H](OC(C)=O)C2=CCN3C(=O)c4cc5c(cc4[C@H]1[C@@H]23)OCO5 | > 100 | > 100 | 83 | > 100 | > 100 | > 100 | > 100 | > 100 |
| O=C1c2cc3c(cc2[C@@H]2[C@H](O)[C@@H](O)[C@H](O)C4=CCN1[C@H]42)OCO3 | > 100 | > 100 | > 100 | > 100 | > 100 | > 100 | > 100 | > 100 |
| CC(C)(C)C(=O)O[C@H]1C=C2CCN3Cc4cc5c(cc4[C@H]([C@@H]1O)[C@@H]23)OCO5 | 15 | 36 | 5 | 9 | 12 | 7 | 10 | 12 |
| CC(C)[Si](O[C@H]1C=C2CCN3Cc4cc5c(cc4[C@H]([C@@H]1O)[C@@H]23)OCO5)(C(C)C)C(C)C | 22 | 24 | 22 | 13 | 11 | 15 | 26 | 18 |
| O=C(O[C@H]1[C@H]2c3cc4c(cc3CN3CCC(=C[C@@H]1OC(=O)c1ccccc1)[C@H]23)OCO4)c1ccccc1 | 10 | 20 | 24 | 1 | 54 | 54 | 29 | 11 |
| O=C(O[C@H]1C=C2CCN3Cc4cc5c(cc4[C@H]([C@@H]1O)[C@@H]23)OCO5)c1ccccc1 | 6 | 23 | 21 | 1 | 70 | 70 | 60 | 34 |
| CCCCCCCCCCCCCCCC(=O)O[C@H]1[C@H]2c3cc4c(cc3CN3CCC(=C[C@@H]1O[Si](C(C)C)(C(C)C)C(C)C)[C@H]23)OCO4 | 21 | 25 | 38 | 13 | 3 | 9 | 38 | 20 |
| CC(=O)O[C@H]1[C@H]2c3cc4c(cc3CN3CCC(=C[C@@H]1O[Si](C(C)C)(C(C)C)C(C)C)[C@H]23)OCO4 | 36 | 27 | 30 | 15 | 6 | 18 | 34 | 26 |
| O[C@H]1C=C2CCN3Cc4cc5c(cc4[C@H]([C@@H]1OCc1ccccc1)[C@@H]23)OCO5 | 80 | 74 | 57 | 50 | 34 | 67 | > 100 | 97 |
| O=c1c2cc3c(cc2c2cccc4ccn1c42)OCO3 | 19 | 27 | 34 | 27 | 96 | 96 | > 100 | > 100 |
| CC(=O)Oc1cc2ccn3c(=O)c4cc5c(cc4c(c1)c23)OCO5 | 14 | 7 | 5 | 5 | 18 | 18 | 21 | 21 |
| CC(=O)O[C@H]1[C@H]2c3cc4c(cc3CN3CCC(=C[C@@H]1O)[C@H]23)OCO4 | 11 | 4 | 43 | 4 | 2 | 3 | 3 | 3 |
| O=c1c2cc3c(cc2c2cccc4c2n1CC4)OCO3 | 14 | 16 | 8 | 4 | 24 | 24 | 33 | 38 |
| O=C1C=C2CCN3Cc4cc5c(cc4[C@H]([C@@H]1O)[C@@H]23)OCO5 | 3 | 35 | 16 | 45 | 38 | 4 | > 100 | 92 |
